Screens deposited in PubChem BioAssay by several laboratories.
ABCG2 block – human ABCG2 inhibition, ABCB1 as counter-screen. Q9UNQ0. IgMXP3 cells, JC-1 efflux, flow cytometry. inhibition, % at 6.6 µM. hit rate 0.1% among 190,000. AID 1325;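 active means inhibition above 80%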;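 further: 0% = DMSO and 100% = nicardipine control wells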
Target sequence (Q9UNQ0 whole entry, looked up): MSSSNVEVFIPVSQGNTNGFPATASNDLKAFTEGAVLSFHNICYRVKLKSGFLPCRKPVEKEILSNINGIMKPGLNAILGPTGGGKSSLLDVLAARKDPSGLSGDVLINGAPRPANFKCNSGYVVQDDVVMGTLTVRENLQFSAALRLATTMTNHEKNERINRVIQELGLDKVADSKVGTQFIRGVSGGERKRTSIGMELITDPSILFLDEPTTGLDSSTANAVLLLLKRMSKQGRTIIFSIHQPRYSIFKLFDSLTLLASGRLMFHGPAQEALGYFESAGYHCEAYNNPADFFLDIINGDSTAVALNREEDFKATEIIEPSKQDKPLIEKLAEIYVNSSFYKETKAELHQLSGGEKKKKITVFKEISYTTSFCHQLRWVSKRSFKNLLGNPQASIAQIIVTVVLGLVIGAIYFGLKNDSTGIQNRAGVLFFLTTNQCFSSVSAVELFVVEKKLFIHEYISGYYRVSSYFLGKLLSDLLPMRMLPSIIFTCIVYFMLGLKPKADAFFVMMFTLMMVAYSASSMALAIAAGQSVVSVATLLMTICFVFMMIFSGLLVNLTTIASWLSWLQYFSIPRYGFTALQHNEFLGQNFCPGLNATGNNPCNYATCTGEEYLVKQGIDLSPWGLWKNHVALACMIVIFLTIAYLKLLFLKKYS
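Assay system – ABCG2 IgMXP3 and barcoded ABCB1 CCRF-Adr cell mix · Input – 3 million cells/mL in well · Reagent – JC-1 fluorescent substrate · Compound – single test compound dose, 6.6 µM final · Timing – 10 min exposure at 25 °C with rotation, no wash · Detection – flow cytometry of retained JC-1 fluorescence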
Diaph act CS – activates diaphorase or chemically reduces, flagging diaphorase assay artifacts | Diaphorase/resazurin coupled assay, resorufin fluorescence, 16 min; hits give high values; 1 = vehicle wells, 0 = NADH-free wells | activation factor at 20 µM | hit rate 0.005% among 190,000 | AID 1229;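 active means diaphorase activity raised at least twofold by the compound at 20 µM; inactive means activation factor below 2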
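Assay system: bacterial diaphorase enzyme (C. kluyveri) / Input: enzyme 0.07 U/mL final / Medium: 50 mM HEPES pH 7.4 with 4.542 mM MgCl2, 0.005% Tween 20 / Doses: single compound dose of 20 µM, 1% DMSO final / Incubation: 16 min enzyme reaction, ambient temperature / Signal: fluorescence, excitation 544 nm and emission 590 nm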
Efa HMGR inh – inhibitors of class II HMG-CoA reductase from Enterococcus faecalis. purified E. faecalis HMGR, NADPH absorbance 340 nm kinetic. hit rate 0.41% among 190,000. inhibition, % at 10 µM. AID 1066;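 active means inhibition above a set limit, the median over all tested compounds plus 3 SD, cut at about 9.5% in these data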;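 further: enzyme runs in reverse so mevalonate oxidation gives rising NADPH absorbance; 0% = complete reaction with DMSO and 100% = background rate lacking mevalonate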
ABCB1 block – inhibitors of human ABCB1 transporter, ABCG2 counter-screen; P08183; CCRF-Adr cells, JC-1 efflux, flow cytometry; inhibition, % at 6.6 µM; hit rate 0.067% among 190,000; in the data active means inhibition above about 40%;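 further: 0% = vehicle and 100% = reference inhibitor; higher value means more JC-1 retained so stronger ABCB1 efflux block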
p47phox inh – inhibitors of human p47phox binding; p47phox/p22phox peptide binding, fluorescence polarization, 2 h; hit rate 0.53% among 220,000; P14598; inhibition, % at 24.7 µM;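 active means inhibition above about 30%, limit read from the data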;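 further: 0% = p47phox with labelled peptide and 100% = labelled peptide alone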
Diaph inh CS – inhibits diaphorase or chemically oxidizes, flagging diaphorase assay artifacts; diaphorase resazurin-to-resorufin fluorescence, NADH, 16 min; bacterial (C. kluyveri) enzyme, not human; inhibition, % at 20 µM; hit rate 0.69% among 190,000; AID 1217;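 active means primary screen inhibition at 20 µM above a set limit, cut at about 50% in these data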;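 further: plate controls were DMSO with full reaction for no effect and wells lacking NADH for full effect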
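Test system: Clostridium kluyveri diaphorase enzyme / Quantity: diaphorase at 0.14 U/mL in enzyme working solution / Incubation: 16-min room-temperature incubation before reading / Benchmarks: NADH-free wells as positive control, DMSO-only neutral wells / Signal: resorufin fluorescence 544/590 nm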
* = called active by the depositor; x = no result given. Only some compounds are listed: those with a hit (about 1.6% of all), similar ones and a draw of the others.

SMILES	ABCG2 block	Diaph act CS	Efa HMGR inh	ABCB1 block	p47phox inh	Diaph inh CS
COc1cc(/C=C2\CC/C(=C\c3cc(OC)c(O)c(OC)c3)C2=O)cc(OC)c1O	-3	0.3	6	-1	-49	71*
COc1ccc(NC(=O)CN(c2ccccc2)S(=O)(=O)N(C)C)cc1OC	23	1	0	0	-6	1
Cc1ccc(N/N=C/c2c(C)c(C#N)c(=O)n(C)c2O)cc1C	-6	0.3	0	-1	-15	69*
CCOc1ccc(C2CC(c3cccc(OC)c3)Nc3ncnn32)cc1 (stereo unspecified)	-4	0.8	-8	-2	-9	19
COc1ccc(N2C(=O)CCC2=O)cc1	0	1.1	0	-2	-3	-6
COc1ccc(CNC[C@@H](CCCCN(C)Cc2ccc(OC)cc2)N2C[C@H](c3ccccc3)N(CCc3ccc(Cl)c(Cl)c3)C(=O)C2=O)cc1	6	2.2*	5	0	50*	-123
O=C(CSc1nnc(-c2ccc(Br)cc2)o1)Nc1cccc2ccccc12	3	0.9	1	1	-10	7
O=C(Nc1cc([N+](=O)[O-])ccc1F)c1cccs1	3	0.9	2	0	75*	6
S=C(c1ccc(-c2ccc(Cl)cc2Cl)o1)N1CCCCC1	-2	1	-3	-1	-10	2
CCC(C)n1c(C)nc2c(c1=O)c1nc3ccccc3nc1n2CCC1=CCCCC1 (stereo unspecified)	7	0.4	-4	2	-65	64*
CCOc1ccc(S(=O)(=O)N(CC(=O)N/N=C/c2ccc(-c3ccc([N+](=O)[O-])cc3)o2)c2ccccc2)cc1	-1	0.4	-2	0	-32	62*
Cc1ccc2c(N)c(C)ccc2c1	0	0.8	0	0	-16	23
Cc1cc(Cl)ccc1NC(=O)C1CCN(S(C)(=O)=O)CC1	17	1	-3	0	x	4
COc1ccc(-c2oc3c(CC=C(C)C)c(O[C@@H]4O[C@H](CO)[C@@H](O)[C@H](O)[C@H]4O)cc(O)c3c(=O)c2O[C@@H]2O[C@@H](C)[C@H](O)[C@@H](O)[C@H]2O)cc1	1	1.1	-2	x	-1	-8
COc1ccccc1-c1nnc2n1N=C(c1ccc(O)c(O)c1)CS2	-1	0.5	2	0	8	51*
COc1cc(NC(=S)NC(=O)c2ccco2)ccc1NC(=O)C(C)C	17	0.9	-6	1	0	15
Oc1ccc(N=Cc2ccc(O)c(O)c2)cc1	-1	0.4	3	0	18	61*
COc1ccc(Nc2ccc3c(c2)=NC2(CCCCC2)[N+]=3[O-])cc1	9	0.3	1	2	-5	73*
CCCCCCCCCCCCCCCC[n+]1ccc(C(N)=O)cc1	5	1.6	2	0	101*	-60
O=C(Nc1cccc(C(=O)O)c1)/C(=C\c1ccccc1)NC(=O)c1cccc2ccccc12	2	0.8	0	1	122*	15
CN(C)c1cccc2c(S(=O)(=O)N3CCOCC3)cccc12	0	0.8	0	0	59*	16
Cc1ncoc1C(=O)NCc1ccccc1Cl	20	1	0	-1	-17	5
O=C(Nc1ccccc1)C1=C[C@H](c2coc3ccccc3c2=O)C[C@H](OCc2ccc(CO)cc2)O1	7	0.6	3	4	x	41
COc1ccc(OC)c(NC(=O)c2cccc(C)c2[N+](=O)[O-])c1	5	x	-3	-1	-8	x
Oc1c(CN2CCc3ccccc3C2)cc(Cl)c2cccnc12	5	0.3	-7	2	-6	68*
O=C(NNC(=O)c1cccnc1)NC1CCCCC1	-1	0.9	-2	0	-5	8
COc1ccc(Cl)cc1NC(=O)CN(c1ccccc1)S(=O)(=O)N(C)C	13	0.7	17*	2	-16	25
O=C(COc1ccc2ccccc2c1)N1CCN(C(=O)c2ccco2)CC1	0	0.9	10*	0	-3	5
CC(C)c1ccc(-c2nnn(CCC#N)n2)cc1	13	1	-6	2	-5	5
